Results on 31 compounds are retold here after ChEMBL document CHEMBL2331191, “Design and synthesis of novel 1,2,3-triazole-dithiocarbamate hybrids as potential anticancer agents” (Eur J Med Chem, 2013).

A word on the IC50: it is the midpoint of a concentration-inhibition curve.

Format in all cases: functional, cell-based
The nature of test [1]: Cytotoxicity against human EC109 cells assessed as growth inhibition after 72 hrs by MTT assay. As to conditions: ECa-109, 72 h. Put shortly: (§1)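 Exponentially growing cells were seeded at 5×10^3 per well and held 24 h at 37 °C. Medium was then replaced with fresh medium containing a range of concentrations, and cells were exposed for 72 h. MTT (5 mg/mL) was added for 4 h at 37 °C, formazan was dissolved in DMSO and A570 was read. Triplicate wells per concentration, three experiments. IC50 was taken from dose–response curves of inhibition ratio.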
In general terms: Tetrazolium assays rely on reduction of a dye to a coloured formazan, in cell work by metabolically active cells.

The next test has as its system PC-3. Nature of the test: Cytotoxicity against human PC3 cells assessed as growth inhibition after 72 hrs by MTT assay. As to conditions: PC-3, 72 h. The method, boiled down: as §1
The subject of the next test is MCF7. Briefly: Cytotoxicity against human MCF7 cells assessed as growth inhibition after 72 hrs by MTT assay. Particulars: MCF7, 72 h. The method, boiled down: as §1
A further test deals with MGC-803. Nature of the test: Cytotoxicity against human MGC803 cells assessed as growth inhibition after 72 hrs by MTT assay. Particulars: MGC-803, 72 h. The method, boiled down:
as §1

Take `CC(C)(C)OC(=O)N1CCN(C(=S)SCc2cn(-c3ccccc3F)nn2)CC1`: the IC50 in test [1] was > 128 µM; in the test on PC-3, > 128 µM; in the test on MCF7, 89.6 µM; in the test with MGC-803 it was 119 µM.

For `Cc1ccc(Cn2cc(CSC(=S)N3CCN(C(=O)OCc4ccccc4)CC3)nn2)cc1`, the IC50 in test [1] was 32.6 µM; in the test with PC-3, > 128 µM; with MCF7 it was 37.8 µM; in the test with MGC-803, 9.37 µM.

For the compound `O=C(OCc1ccccc1)N1CCN(C(=S)SCc2cn(Cc3ccccc3F)nn2)CC1`, the IC50 was 27 µM in test [1], 68.3 µM in the test with PC-3, 7.95 µM in the test on MCF7 and 5.06 µM with MGC-803.

Take `CC(C)(C)OC(=O)N1CCN(C(=S)SCc2cn(-c3cccc(C(F)(F)F)c3)nn2)CC1`: the IC50 in test [1] was 69.3 µM; in the test with PC-3, > 128 µM; in the test on MCF7, 80.4 µM; with MGC-803 it was 66.8 µM.

Regarding `COc1cc(Cn2cc(CSC(=S)N3CCN(C(=O)OC(C)(C)C)CC3)nn2)cc(OC)c1OC`, the IC50 was 44.4 µM in test [1], > 128 µM with PC-3, 22.7 µM in the test on MCF7 and 27.3 µM in the test on MGC-803.

`CC(C)(C)OC(=O)N1CCN(C(=S)SCc2cn(Cc3ccc(Cl)cc3)nn2)CC1`: the IC50 is > 128 µM in test [1], > 128 µM in the test with PC-3, 2.96 µM in the test on MCF7 and 9.79 µM in the test with MGC-803.

For `COc1ccc(Cn2cc(CSC(=S)N3CCN(C(=O)OCc4ccccc4)CC3)nn2)cc1`, the IC50 in test [1] is 58.3 µM; with PC-3 it was > 128 µM; in the test with MCF7 it was 30.5 µM; in the test on MGC-803, 23.8 µM.

As for `CC(C)(C)OC(=O)N1CCN(C(=S)SCc2cn(Cc3ccc(Cl)c(Cl)c3)nn2)CC1`, the concentration for half-maximal inhibition (IC50) in test [1] is > 128 µM; in the test with PC-3, > 128 µM; in the test on MCF7 it was 19.1 µM; in the test on MGC-803, 33.7 µM.

On to `O=C(OCc1ccccc1)N1CCN(C(=S)SCc2cn(Cc3ccc(Cl)cc3)nn2)CC1`, for which the IC50 was > 128 µM in test [1], > 128 µM in the test on PC-3, 27.5 µM with MCF7 and 31.3 µM in the test with MGC-803.

For the compound `Fc1ccc(Cn2cc(CSC(=S)N3CCNCC3)nn2)cc1`, the IC50 in test [1] was > 128 µM; in the test on PC-3, > 128 µM; with MCF7, 49.9 µM; in the test on MGC-803 it was 32.5 µM.

As for `Cc1ccc(-n2cc(CSC(=S)N3CCN(C(=O)OC(C)(C)C)CC3)nn2)cc1`, the IC50 was 114 µM in test [1], > 128 µM in the test with PC-3, 74.2 µM in the test on MCF7 and 48.3 µM in the test on MGC-803.

Regarding `S=C(SCc1cn(Cc2ccccc2Cl)nn1)N1CCNCC1`, the IC50 was > 128 µM in test [1], 38.9 µM in the test with MCF7 and 45.2 µM in the test on MGC-803.

`Cc1ccc(Cn2cc(CSC(=S)N3CCN(C(=O)OC(C)(C)C)CC3)nn2)cc1`: the concentration for half-maximal inhibition (IC50) in test [1] was 47.9 µM; with PC-3, 17.2 µM; in the test on MCF7, 19.7 µM; in the test with MGC-803, 3.49 µM.

Regarding `COc1ccc(Cn2cc(CSC(=S)N3CCN(C(=O)OC(C)(C)C)CC3)nn2)cc1`, the IC50 in test [1] is 36.8 µM; in the test with PC-3, > 128 µM; with MCF7, 4.96 µM; in the test on MGC-803 it was 22.8 µM.

On to `COc1ccc(Cn2cc(CSC(=S)N3CCNCC3)nn2)cc1`, for which the IC50 (in test [1]; with PC-3) was > 128 µM each time.

In the case of `COc1cc(Cn2cc(CSC(=S)N3CCN(C(=O)OCc4ccccc4)CC3)nn2)cc(OC)c1OC`, the IC50 was > 128 µM in test [1], > 128 µM with PC-3, > 128 µM in the test with MCF7 and 10.9 µM in the test on MGC-803.

Turning to `COc1cc(Cn2cc(CSC(=S)N3CCNCC3)nn2)cc(OC)c1OC`, the IC50 (in test [1]; in the test with PC-3) was > 128 µM in each case.

Take `COc1ccc(-n2cc(CSC(=S)N3CCN(C(=O)OC(C)(C)C)CC3)nn2)cc1`: the IC50 in test [1] was > 128 µM; with PC-3 it was > 128 µM; with MCF7, 93 µM; in the test on MGC-803, 87.3 µM.

For `Fc1ccccc1Cn1cc(CSC(=S)N2CCNCC2)nn1`, the IC50 in test [1] was > 128 µM; in the test with PC-3, 56.2 µM; in the test with MCF7 it was 33.2 µM; in the test on MGC-803, 19.4 µM.

On to `CC(C)(C)OC(=O)N1CCN(C(=S)SCc2cn(Cc3ccccc3F)nn2)CC1`, for which the values for the IC50 (in test [1]; in the test with PC-3; with MCF7) were 2.44 µM, 11.6 µM and 5.67 µM, respectively.

As to `Cc1ccc(Cn2cc(CSC(=S)N3CCNCC3)nn2)cc1`, the IC50 was > 128 µM in test [1], 19.8 µM in the test with PC-3, 53.2 µM in the test with MCF7 and 64.3 µM in the test on MGC-803.

Turning to `Cc1cc(=O)oc2cc(OCCn3cc(CSC(=S)N4CCN(C(=O)OC(C)(C)C)CC4)nn3)ccc12`, the IC50 is > 128 µM in test [1], > 128 µM in the test on PC-3, 90.4 µM in the test on MCF7 and 76.9 µM in the test with MGC-803.

`S=C(SCc1cn(Cc2ccc(Cl)cc2)nn1)N1CCNCC1`: the IC50 (in test [1]; in the test with PC-3) was > 128 µM throughout.

As for `O=C(OCc1ccccc1)N1CCN(C(=S)SCc2cn(Cc3ccccc3Cl)nn2)CC1`, the IC50 was 56.8 µM in test [1], > 128 µM with PC-3, 21.4 µM in the test on MCF7 and 15.5 µM in the test with MGC-803.

For the compound `CC(C)(C)OC(=O)N1CCN(C(=S)SCc2cn(Cc3ccc(F)cc3)nn2)CC1`, the IC50 is 58.9 µM in test [1], > 128 µM with PC-3, 3.34 µM in the test with MCF7 and 1.93 µM with MGC-803.

In the case of `CC(C)(C)OC(=O)N1CCN(C(=S)SCc2cn(Cc3cc(=O)oc4cc(O)ccc34)nn2)CC1`, the IC50 is > 128 µM in test [1], 36.8 µM with PC-3, 10.4 µM in the test with MCF7 and 4.96 µM in the test with MGC-803.

With `O=C(OCc1ccccc1)N1CCN(C(=S)SCc2cn(Cc3ccc(F)cc3)nn2)CC1`, the IC50 in test [1] is 32 µM; in the test with PC-3, > 128 µM; with MCF7, 10.3 µM; in the test with MGC-803, 17.6 µM.

For the compound `O=c1[nH]cc(F)c(=O)[nH]1` [FLUOROURACIL], the IC50 in test [1] was 3.34 µM; in the test with PC-3 it was 27.1 µM; with MGC-803, 7.01 µM.

Consider `S=C(SCc1cn(Cc2ccc(Cl)c(Cl)c2)nn1)N1CCNCC1`, for which the 50% inhibitory concentration (IC50) in test [1] is > 128 µM.

For the compound `O=C(OCc1ccccc1)N1CCN(C(=S)SCc2cn(Cc3ccc(Cl)c(Cl)c3)nn2)CC1`, the IC50 in test [1] was 29.4 µM; in the test on PC-3 it was > 128 µM; with MCF7, 10.6 µM; in the test on MGC-803 it was 7.14 µM.

For the compound `CC(C)(C)OC(=O)N1CCN(C(=S)SCc2cn(CCOc3ccc4ccc(=O)oc4c3)nn2)CC1`, the IC50 in test [1] was > 128 µM; with PC-3 it was > 128 µM; in the test on MCF7, 79.8 µM; in the test on MGC-803, 67 µM.
